Experimental findings from ChEMBL document CHEMBL2146414, “Lignan derivatives from Krameria lappacea roots inhibit acute inflammation in vivo and pro-inflammatory mediators in vitro” (J Nat Prod, 2011) are described below.

In assay [1] the target is T1, Inhibitor of nuclear factor kappa-B kinase subunit beta (Homo sapiens) (UniProt O14920).
T1 sequence (whole entry): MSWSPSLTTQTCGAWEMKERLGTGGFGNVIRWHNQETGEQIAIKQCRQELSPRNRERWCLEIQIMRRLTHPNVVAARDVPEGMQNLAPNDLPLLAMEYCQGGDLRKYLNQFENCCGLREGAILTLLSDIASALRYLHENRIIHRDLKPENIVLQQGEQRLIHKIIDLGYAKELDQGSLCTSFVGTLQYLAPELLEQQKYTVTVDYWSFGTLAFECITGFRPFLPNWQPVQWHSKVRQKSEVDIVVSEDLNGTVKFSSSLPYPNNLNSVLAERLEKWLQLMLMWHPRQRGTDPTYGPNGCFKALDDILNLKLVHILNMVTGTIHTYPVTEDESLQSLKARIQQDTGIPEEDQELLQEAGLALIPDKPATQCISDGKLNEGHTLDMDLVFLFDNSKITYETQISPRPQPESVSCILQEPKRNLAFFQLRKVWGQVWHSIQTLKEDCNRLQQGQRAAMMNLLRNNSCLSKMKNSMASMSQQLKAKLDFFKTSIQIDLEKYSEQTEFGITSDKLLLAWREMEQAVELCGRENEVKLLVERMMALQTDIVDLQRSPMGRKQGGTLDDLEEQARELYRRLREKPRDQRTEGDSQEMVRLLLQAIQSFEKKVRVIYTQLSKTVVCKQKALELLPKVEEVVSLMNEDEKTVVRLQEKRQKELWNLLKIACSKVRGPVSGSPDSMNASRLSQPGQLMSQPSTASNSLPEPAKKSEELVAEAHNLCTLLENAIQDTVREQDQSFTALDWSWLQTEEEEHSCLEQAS
Description: Inhibition of human IKK2 assessed as reduction in substrate phosphorylation at 10 uM by ELISA. (An ELISA detects its analyte on a solid surface through an enzyme-linked reagent.)

Assay [2] can be described thus: Inhibition of NFkappaB activity transfected in HEK293 cells pretreated for 1 hr before 6 hrs of LPS challenge by luciferase reporter gene assay. As to conditions: Homo sapiens. On the technique in general: Reporter assays use an easily measured gene product as a stand-in for the process of interest.
The subject of assay [3] is Mus musculus. The assay is described as follows: Antiinflammatory activity in CD1 mouse ear dermatitis model assessed as inhibition of Croton oil-induced ear edema at 0.30 umol administered topically per cm'2 of ear measured after induction of dermatitis relative to untreated control. The assay is classed as functional. The method in brief: (§1)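 Male CD-1 mice (28–32 g), anesthetized with ketamine 145 mg/kg i.p.; right ear (about 1 cm2) given 80 μg croton oil in 15 μL acetone, with test substance co-applied in acetone; left ear left untreated. Controls received irritant only. 6 mm punches taken from both ears; edema = weight difference treated minus untreated; % inhibition vs controls. ID50 by graphic interpolation of log dose–effect curves; ANOVA with Dunnett's test.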

For assay [4], the target named is T2, Prostaglandin E synthase (Homo sapiens, UniProt O14684).
T2 sequence (O14684 whole entry): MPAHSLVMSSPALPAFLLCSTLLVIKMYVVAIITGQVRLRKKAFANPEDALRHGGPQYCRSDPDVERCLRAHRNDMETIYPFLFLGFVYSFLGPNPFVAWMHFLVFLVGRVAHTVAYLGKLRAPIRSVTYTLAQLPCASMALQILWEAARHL
Description: Inhibition of mPGES1 in IL-1beta treated human A549 cell microsomal membrane assessed as inhibition of PGE2 formation incubated for 15 mins before addition of PGH2 by RP-HPLC method. In kind it is microsomes, Microsome.

For assay [5], the target named is T3, Polyunsaturated fatty acid 5-lipoxygenase (Homo sapiens, UniProt P09917).
T3 sequence (P09917 whole entry): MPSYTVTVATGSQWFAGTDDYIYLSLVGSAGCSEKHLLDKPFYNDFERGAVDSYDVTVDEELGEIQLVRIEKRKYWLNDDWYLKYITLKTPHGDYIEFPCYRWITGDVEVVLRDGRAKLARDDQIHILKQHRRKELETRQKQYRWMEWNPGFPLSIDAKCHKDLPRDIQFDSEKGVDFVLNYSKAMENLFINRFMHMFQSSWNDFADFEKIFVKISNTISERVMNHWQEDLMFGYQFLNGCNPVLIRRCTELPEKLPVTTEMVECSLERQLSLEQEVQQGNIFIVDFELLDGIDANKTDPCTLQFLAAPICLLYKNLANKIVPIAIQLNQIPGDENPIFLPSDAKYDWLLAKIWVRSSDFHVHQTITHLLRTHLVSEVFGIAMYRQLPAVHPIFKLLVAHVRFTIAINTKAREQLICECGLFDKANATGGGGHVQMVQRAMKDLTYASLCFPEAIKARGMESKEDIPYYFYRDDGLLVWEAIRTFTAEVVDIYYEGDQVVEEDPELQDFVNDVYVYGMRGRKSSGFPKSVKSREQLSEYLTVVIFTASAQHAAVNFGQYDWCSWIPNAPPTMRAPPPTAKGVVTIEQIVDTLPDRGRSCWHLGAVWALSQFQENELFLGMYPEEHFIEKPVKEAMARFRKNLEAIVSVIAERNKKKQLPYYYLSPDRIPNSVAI
Description: Inhibition of 5-lipoxygenase in human neutrophils assessed as inhibition of LTB4 production. The method in brief: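 Stimulated human neutrophilic granulocytes; 5-LO-mediated LTB4 formation measured; samples dissolved in ethanol. IC50 from at least three concentrations, duplicates, at least three independent experiments, by nonlinear regression.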

The test system of assay [6] is Mus musculus. The assay is described as follows: Antiinflammatory activity in CD1 mouse ear dermatitis model assessed as inhibition of Croton oil-induced ear edema administered topically per cm'2 of ear measured after induction of dermatitis relative to untreated control. The assay is classed as functional.
The subject of assay [7] is Radical scavenging activity. Description: Antioxidant activity assessed as DPPH free radical scavenging activity up to 100 uM after 30 mins by spectrophotometry. The assay is classed as functional. A general note: DPPH is a stable violet radical that fades when it is reduced.
The test system of assay [8] is Mus musculus. The assay is described as follows: Antiinflammatory activity in CD1 mouse ear dermatitis model assessed as inhibition of Croton oil-induced ear edema at 1 umol administered topically per cm'2 of ear measured after induction of dermatitis relative to untreated control. In kind it is functional. Summed up: as §1
Assay [9] has as its target T4, Peroxisome proliferator-activated receptor alpha (Homo sapiens) (UniProt Q07869).
T4 sequence (whole entry): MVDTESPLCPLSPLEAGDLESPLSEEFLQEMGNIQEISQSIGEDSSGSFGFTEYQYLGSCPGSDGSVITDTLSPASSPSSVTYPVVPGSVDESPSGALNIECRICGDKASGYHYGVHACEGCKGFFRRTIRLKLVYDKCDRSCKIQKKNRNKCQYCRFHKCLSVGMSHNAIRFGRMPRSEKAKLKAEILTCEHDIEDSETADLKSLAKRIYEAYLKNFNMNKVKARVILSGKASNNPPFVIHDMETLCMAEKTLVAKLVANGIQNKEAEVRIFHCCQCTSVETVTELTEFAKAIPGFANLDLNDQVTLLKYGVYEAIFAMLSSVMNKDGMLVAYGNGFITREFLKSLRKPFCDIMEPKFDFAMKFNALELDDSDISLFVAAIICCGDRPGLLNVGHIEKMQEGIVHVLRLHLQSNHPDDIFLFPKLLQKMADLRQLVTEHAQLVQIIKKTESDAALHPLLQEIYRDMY
The assay is described as follows: Activation of PPARalpha transfected in HEK293 cells at 10 uM after 18 hrs by firefly luciferase reporter gene-based luminescence assay. The assay is classed as cell-based.

Structures are written as SMILES. Activity calls are given as the source filed them. The rule behind the calls is not given here.

As to `C/C=C/c1ccc2oc(-c3ccc(O)cc3)cc2c1`, the inhibition result in assay [1] is “inactive”. The concentration for half-maximal inhibition (IC50) (in general, the point on the concentration scale where inhibition reaches its midpoint) in assay [2] is 1.4 µM; in [4] it was 5.3 µM; in assay [5] it was > 50 µM. In addition, the “inhibition (INH)” value is reported as 35% in assay [3] and 74% in assay [8]. For the same molecule, in assay [6], the ID50 came to 0.44 umol/cm2. For the same molecule, the outcome in assay [7] and in assay [9] was inactive.
As to `COc1cc(O)ccc1-c1cc2cc(CCCO)ccc2o1`, in assay [1], the inhibition result was “inactive”. The “inhibition (INH)” value in assay [3] is given as 32%; in assay [8], 75%. Besides, the IC50 in [4] is > 50 µM; in assay [5] it was 41.4 µM. For the same molecule, the ID50 in assay [6] is 0.45 umol/cm2. In addition, the result in assay [9] was inactive.
With `C/C=C/c1ccc2oc(-c3ccc(O)cc3O)cc2c1`, the inhibition entry in assay [1] was “inactive”. Further, the figures for the “inhibition (INH)” value in [3] and in assay [8] were 29% and 64%, respectively. Moreover, the IC50 was 7.4 µM in assay [4] and > 50 µM in [5]. Also, in assay [6], the ID50 stood at 0.6 umol/cm2. Moreover, in assay [9], the outcome was inactive.
With `C/C=C/c1ccc2oc(-c3ccc(OC)cc3O)cc2c1` [RATANIAPHENOL I], the inhibition result in assay [1] was “inactive”. Further, the IC50 in assay [2] was 14.7 µM; in assay [4], 13 µM; in [5] it was > 50 µM. In addition, the “inhibition (INH)” value is 33% in assay [3] and 64% in assay [8]. Moreover, the ID50 in [6] is recorded as 0.57 umol/cm2. Besides, in assay [9], the result was inactive.
Turning to `COc1ccc(-c2cc3cc(CCCO)ccc3o2)c(O)c1`, in assay [1], the inhibition entry was “inactive”. Further, the values for the IC50 in assay [2], in assay [4] and in [5] were 5.9 µM, 42 µM and 27.2 µM, respectively. Further, the “inhibition (INH)” value was found to be 50% in assay [3] and 67% in [8]. Also, the ID50 in assay [6] was 0.36 umol/cm2. In [9], the outcome was inactive.
For `C[C@@H]1[C@H](C)[C@@H](c2ccc(O)cc2)O[C@@H]1c1ccc(O)cc1`, in assay [1], the inhibition result was “inactive”. Also, the “inhibition (INH)” value in assay [3] amounted to 39%; in assay [8], 67%. In addition, the half-maximal inhibitory concentration (IC50) in assay [4] and in [5] was > 50 µM throughout. For the same molecule, in [6], the ID50 turned out to be 0.46 umol/cm2. Besides, the result in assay [7] and in [9] was inactive.
As to `C[C@@H]1[C@H](C)[C@@H](c2ccc(O)cc2)O[C@H]1c1ccc(O)cc1`, the inhibition result in [1] was “inactive”. Further, the values for the IC50 in assay [2], in assay [4] and in assay [5] were > 20 µM, > 50 µM and > 50 µM, respectively. Also, the “inhibition (INH)” value in [3] was found to be 52%; in assay [8] it was 72%. Besides, the ID50 in assay [6] is 0.36 umol/cm2. The result in assay [7] and in assay [9] was inactive.
Take `C/C=C/c1ccc2oc(-c3ccc(O)cc3OC)cc2c1` [RATANIAPHENOL III]: the inhibition entry in assay [1] is “inactive”. Moreover, the IC50 in [2] was > 20 µM; in [4], 13.5 µM; in [5], > 50 µM. The “inhibition (INH)” value in assay [3] came out at 35%; in assay [8], 70%. The ID50 in assay [6] was 0.48 umol/cm2. Besides, the outcome in [9] was inactive.
For the molecule `C/C=C/c1ccc2oc(-c3ccc(O)cc3)c(C)c2c1` [RATANIAPHENOL II], the inhibition result in assay [1] is “inactive”. The entries for the “inhibition (INH)” value in assay [3] and in [8] were 41% and 75%, respectively. The IC50 in assay [4] was 11 µM; in [5] it was > 50 µM. In addition, the ID50 in [6] is reported as 0.4 umol/cm2. Also, the outcome in assay [7] and in assay [9] was inactive.
Regarding `C/C=C/c1ccc2c(c1)[C@@H](C)[C@H](c1ccc(O)cc1)O2`, the inhibition result in [1] was “inactive”. The IC50 in assay [2] is > 20 µM; in [4], 19.5 µM; in assay [5], 18.4 µM. Besides, the “inhibition (INH)” value is 45% in [3] and 81% in assay [8]. For the same molecule, the result in assay [7] and in assay [9] was inactive.
For the molecule `C/C=C/c1ccc2c(c1)[C@H](CO)[C@@H](c1ccc(O)cc1)O2`, the inhibition entry in [1] was “inactive”. Further, the “inhibition (INH)” value is 36% in assay [3] and 75% in assay [8]. Moreover, the IC50 in [4] was 39.5 µM; in assay [5], > 50 µM. Also, the ID50 in assay [6] is listed as 0.42 umol/cm2. The result in [7] and in [9] was inactive.
